Measured values gathered from unrelated publications.
Target: Cyclin-dependent kinase-like 3 (CDKL3, Homo sapiens, UniProt Q8IVW4)

Compound | assay | setting | remaining binding
c1cncc(-c2cccc(Nc3nccc(NC4CCCCC4)n3)c2)c1 | binding, competition with immobilised ligand | 10 µM | 100%
Cc1cnc(Nc2ccc(C(=O)N3CCC(N4CCCC4)CC3)cc2)nc1-c1cc2ccccc2s1 | binding, competition with immobilised ligand | 1 µM | 89%
O=C(Nc1c[nH]nc1C(=O)NC1CCNCC1)c1cc(F)cc(F)c1 | binding, competition with immobilised ligand | 1 µM | 100%
COc1ccnn2ncc(-c3ccnc(N(C)C)n3)c12 | binding | 1 µM | 94%
COc1ncc2cc3ccccc3nc2c1C#N | binding, competition with immobilised ligand | 5 µM | 85%
CS(=O)(=O)NCC[C@H](NC(=O)c1cncc2c1cnn2-c1ccc(F)cc1)c1ccnc(S(C)(=O)=O)c1 | binding, competition with immobilised ligand | 1 µM | 99%
COc1cnc(Nc2cccc(S(N)(=O)=O)c2)nc1N1CCN(c2ccccc2)CC1 | binding, competition with immobilised ligand | 1 µM | 100%
CNCc1ccccc1-c1csc([C@H](C)Nc2nc(C)nc3cc(OC)c(OC)cc23)c1 | cell-free assay, competition with immobilised ligand | 1 µM | 97%
O=C(c1ccc(Nc2nccc(-c3cc4ccccc4s3)n2)cc1)N1CCC(N2CCCC2)CC1 | binding, competition with immobilised ligand | 1 µM | 58%
Cc1noc([C@H]2C[C@@H](c3ccc(C(F)(F)F)cc3)CN(C(=O)N3CCS(=O)(=O)C3)C2)n1 | binding, competition with immobilised ligand | 1 µM | 81%
c1cnn2ncc(-c3ccnc(N4CCC45COC5)n3)c2c1 | binding | 1 µM | 93%
Cn1nc(C(=O)NCc2ccc(C(=O)O)cc2)cc1-c1ccc2[nH]ccc2c1 | cell-free assay, competition with immobilised ligand | 0.1 µM | 100%
C[C@@H](c1ccc(-n2cnc3c(N)ncnc32)cc1)N1CCc2nn(C)c(Cc3ccccc3)c2C1=O | binding, competition with immobilised ligand | 0.1 µM | 95%
Cc1cnn2ncc(-c3ccnc(N(C)C)n3)c2c1 | binding | 1 µM | 86%
O=C(c1ccc(Nc2ncc(Cl)c(-c3ccc(Cl)s3)n2)cc1)N1CCC(N2CCCC2)CC1 | binding, competition with immobilised ligand | 1 µM | 39%
CC(C)(O)c1cncc(-c2nc3ccc(F)cc3n2C2CC2)c1 | cell-free assay, competition with immobilised ligand | 1 µM | 84%
N[C@H]1CCN(c2nccc(-c3cnn4ncccc34)n2)C1 | binding | 1 µM | 100%
COc1cnc(Nc2cccc(S(N)(=O)=O)c2)nc1N1CCN(c2ccccc2)C(=O)C1 | binding, competition with immobilised ligand | 1 µM | 99%
CCCCN(CCCC)C(=O)CN1C[C@H](c2cc(OC)c3c(c2)OCO3)[C@@H](C(=O)O)[C@@H]1CC(C)(C)CCC | cell-free assay, competition with immobilised ligand | 1 µM | 100%
C[C@@H]1CCN(c2nccc(-c3cnn4ncccc34)n2)C1 | binding | 1 µM | 93%
